Tests used:
Blumeria graminis = assay: Antifungal activity against Blumeria graminis in wheat seedlings assessed as reduction in powdery mildew at 20 degC measured after 10 days by pot test; assay type: functional
Botrytis cinerea = assay: Antifungal activity against Botryotinia fuckeliana in cucumber seedlings assessed as reduction in gray mold measured after 4 days by pot test; assay type: functional
Summary of the method: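 Emulsifiable-concentrate formulations were diluted in water and foliar-sprayed to run-off onto cotyledon-stage seedlings. Plants were held 1 day in the greenhouse, then inoculated with agar gel carrying B. cinerea and kept 4 more days at 20°C, humid and dark. Infection degree was scored against untreated controls. pED50 is the negative log of the molar concentration giving 50% control.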

| Structure (SMILES) | pED50 (Blumeria graminis) | pED50 (Botrytis cinerea) |
| --- | --- | --- |
| CC(C)(C)/C(=C/c1ccc(Br)cc1)C(=O)n1ccnc1 | 5.96 | 4.63 |
| Cc1ccc(/C=C(\C(=O)n2ccnc2)C(C)(C)C)cc1 | 3.92 | 3.43 |
| CC(C)(C)/C(=C/c1ccc(C(F)(F)F)cc1)C(=O)n1ccnc1 | 4.19 | 3.04 |
| CC(C)(C)/C(=C/c1ccc(Cl)cc1)C(=O)n1ccnc1 | 5.92 | 4.82 |
| CC(C)(C)/C(=C/c1ccc(C#N)cc1)C(=O)n1ccnc1 | 5.89 | 4.4 |
| CC(C)(C)/C(=C\c1ccc(Cl)cc1)C(=O)n1ccnc1 | 3.52 | 2.92 |
| CC(C)(C)/C(=C/c1ccccc1)C(=O)n1ccnc1 | 4.17 | 3.4 |

Source: ChEMBL document CHEMBL3046092, “Synthesis and fungicidal activity of 1-(alpha-tert-butylcinnamoyl)imidazoles” (2002)
